L major viab = reduces viability of Leishmania major promastigotes; resazurin fluorescence viability; inhibition, % at 10 µM; 200,000 compounds, 9% hits; AID 1063; in the data active means inhibition above about 50%;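 further: promastigotes grown with compound for 44 hours at 28 °C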
T cruzi repl = blocks replication of Trypanosoma cruzi. 300,000 compounds, 1.4% hits. T. cruzi beta-gal in NIH3T3, luminescence, 90 h. inhibition, % (no concentration beside the values);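 active means mean inhibition across valid replicates above about 55%, limit read from the data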;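 further: signal also drops with host cell toxicity which is not excluded here; 0% = plate median of DMSO wells and 100% = zero luminescence signal; higher percent means less beta-gal luminescence so fewer parasites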
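Read-out: Parasite load inhibition, % | Test system: Mouse NIH/3T3 fibroblasts infected with β-gal-expressing T. cruzi Tulahuen C4 | Amount: 5,000 cells/well | Medium: DMEM, 2% fetal bovine serum | Signal: GalScreen β-gal luminescence, detergent lysis, 60 min | Timing: 3 h attach, ≥90 h co-culture | Also added: Tulahuen C4 trypomastigotes, 5000/well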
HSF1 activator = increases HSF-1 driven luciferase reporter signal | NIH3T3-HGL HSF-1 luciferase reporter, MG132, 8 h; 100% = twice DMSO control signal | activation, % at 9 µM | 300,000 compounds, 1.7% hits;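 active means mean replicate activation of at least 50% with a set share of replicates each reaching 50%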;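 further: 0% = median of the neutral control wells and 100% = twice that signal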
HSF1 inh = HSF1 inhibition. activity change, negative = inhibition, % at 7.5 µM (by protocol). AID 2098. 300,000 compounds, 0.77% hits. NIH3T3-HGL HSE-luciferase, MG132-induced, luminescence 8 h; active compounds read low;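 active means more than half of replicate wells show activity change below -50%, luminescence cut by over half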;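 further: luciferase reports HSF-1 transcriptional activity via heat shock element; 0% = median of DMSO wells and -100% = zero luminescence signal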
Hsp70 act = Hsp70 transcriptional activation, primary screen; HeLa Hsp70 promoter luciferase reporter, luminescence; scaled: vehicle 0, proteasome-inhibitor control 100%; activation, % at 10 µM; 200,000 compounds, 0.04% hits;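 active means activation above the mean across all tested compounds plus 3 SD, cutoff set per campaign, cut at about 5.5% in these data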;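 further: 100% = MG132 at 30 µM as the positive control and 0% = DMSO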
* marks the source's active call; other numbers are inactive results; · = not tested or not shown. Only a selection was taken, and hits are over-represented in it overall.

SMILES | L major viab | T cruzi repl | HSF1 activator | HSF1 inh | Hsp70 act
CC(=O)c1cc2ccc(O)cc2oc1=O | · | 3 | -13 | 3 | ·
Cc1ccc(CN2CC(C(=O)Nc3ccc(F)c([N+](=O)[O-])c3)CC2=O)cc1 (centres undefined) | 30 | -4 | 0 | 8 | 0
Cc1ccc(OCC(=O)NNC(=O)c2ccoc2C)c(Br)c1 | 72* | -4 | -28 | -16 | 0
COc1ccc(C2=NN3C(=O)c4c(ccc(OC)c4OC)C3C2)cc1 (centres undefined) | 60* | 0 | 26 | -1 | 0
Cc1cccc(C)c1OCC(O)CN1CCC(CN2C(=O)c3cccc4cccc(c34)C2=O)CC1 (centres undefined) | 93* | 44 | 10 | 7 | 0
COc1ccc(Cl)cc1NC(=O)CN(C)C(=O)Cn1c(=O)oc2ccccc21 | · | -9 | -68 | -58* | ·
CCn1c(C(=O)NCCCN2CCc3ccccc3C2)cc2sccc21 | 91* | 11 | 17 | 9 | 0
COc1cccc(C2Nc3ccccc3NC3=C2C(=O)CC(C)(C)C3)c1 (centres undefined) | · | -1 | 20 | 11 | ·
CCOC(=O)c1cc2c(=O)n3cccc(C)c3nc2n(CCOC)c1=NC(C)=O | · | 8 | -72 | -63* | ·
Cc1ccc(C(=O)OCC(=O)N(C)C2CCS(=O)(=O)C2)cc1S(=O)(=O)N1CCCCC1 (centres undefined) | · | 4 | 4 | -4 | ·
CC(C)C(=O)Nc1cccc(C(=O)Nc2nnc(C(C)C)s2)c1 | 53* | -2 | 32 | 22 | 0
COc1ccc(S(=O)(=O)N2CCN(C(=O)c3oc4ccccc4c3C)CC2)cc1 | · | 23 | -23 | -6 | ·
CCOC(=O)c1c(-c2ccccc2)csc1NC(=O)c1cccc(N2C(=O)CCC2=O)c1 | -1 | -8 | 85* | 28 | 0
COc1ccc(Cl)cc1NC(=O)c1[nH]nc(OC)c1[N+](=O)[O-] | 53* | 35 | -2 | 1 | 0
Cc1cc(Cl)ccc1OCCCC(=O)NC1CCN(C)CC1 | -3 | 71* | -20 | 2 | 0
COc1cccc(Oc2c(C)oc3c(CN4CCCC4)c(O)ccc3c2=O)c1 | · | -6 | -5 | 3 | ·
CN(C)c1ccc(C2CC(c3cccc(NS(C)(=O)=O)c3)=NN2C(=O)c2ccccc2)cc1 (centres undefined) | 60* | 13 | 25 | 16 | 0
Cc1cccn2c(=O)nc(SCC(=O)NC3CCCC3)nc12 | · | 2 | 10 | 3 | ·
COc1ccc(S(=O)(=O)N2CCN(Cc3ccc4c(c3)OCO4)CC2)cc1F | · | -6 | 12 | 8 | ·
CC(C)CNC(=O)NC(=O)COC(=O)c1cccc(NS(=O)(=O)c2ccc(F)c(F)c2)c1 | 0 | 13 | 15 | 7 | -1
C=CCOc1ccc(/C=N/Nc2ccccn2)cc1OC | 16 | 4 | 66* | 29 | 0
Clc1cccc(Cl)c1/C=C/c1nc2ccccc2[nH]1 | 98* | 39 | 26 | 26 | 0
C/C(=N\NC(=O)COc1ccc(C)cc1[N+](=O)[O-])c1cccs1 | -2 | 1 | 18 | 13 | 0
COc1ccc(N2CCN(C3CCCN(C(=O)CSC)C3)CC2)cc1 (centres undefined) | · | 0 | -5 | -8 | ·
O=C(Cn1cnc2cc([N+](=O)[O-])ccc2c1=O)Nc1ccccc1-c1ccccc1 | · | 58* | -7 | 10 | ·
SMILES | L major viab | T cruzi repl | HSF1 activator | HSF1 inh | Hsp70 act
Cc1cc(O)c(/C=N/Nc2ccc(Cl)cc2)c(=O)o1 | 98* | 22 | 38 | 15 | 0
COc1ccc(C(=S)N2CCN(C)CC2)cc1Br | 92* | -6 | 2 | 8 | 0
CC(/C=C/c1cccc([N+](=O)[O-])c1)=N\NC(=O)c1ccncc1 | 55* | 10 | 48 | 10 | 0
CCCCN1CCc2c(c3ccccc3n2Cc2ccccc2)C1 | · | 44 | -9 | -4 | ·
CC(C)n1nc(C(=O)N2CCN(S(=O)(=O)c3cccs3)CC2)c2ccccc2c1=O | · | 7 | -1 | -9 | ·
O=C(C1CCN(Cc2ccc(OCc3ccccc3)cc2)CC1)N1CCCC1 | -6 | -4 | 14 | 4 | 0
O=C(CN1C(=O)c2ccccc2S1(=O)=O)N1CCOCC1 | -8 | -7 | 7 | -6 | 0
O=C(Nc1ccc(N2CCN(C(=O)c3ccco3)CC2)c(Cl)c1)c1cc2ccccc2o1 | 96* | 55* | -73 | -74* | 0

Screens from PubChem.
